Experiments:
[1] = target: Serine/threonine-protein kinase MARK2 (Homo sapiens) (UniProt Q7KZI7); test: Inhibition of MARK2 at 1 uM
Outline: (§1)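 Kinase-panel screen using KINOMEscan technology, with 250–400 kinases per panel. Each compound was tested at a single concentration, and inhibition of each kinase was recorded. Selectivity was summarised as S(90), the fraction of kinases inhibited by more than 90%.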

[2] = target: Tyrosine-protein kinase receptor Tie-1 (Homo sapiens) (UniProt P35590); test: Inhibition of TIE1 at 1 uM
[3] = target: T1, Rhodopsin kinase GRK7 (Homo sapiens) (UniProt Q8WTQ7); test: Inhibition of GRK7 at 1 uM
T1 sequence (whole entry): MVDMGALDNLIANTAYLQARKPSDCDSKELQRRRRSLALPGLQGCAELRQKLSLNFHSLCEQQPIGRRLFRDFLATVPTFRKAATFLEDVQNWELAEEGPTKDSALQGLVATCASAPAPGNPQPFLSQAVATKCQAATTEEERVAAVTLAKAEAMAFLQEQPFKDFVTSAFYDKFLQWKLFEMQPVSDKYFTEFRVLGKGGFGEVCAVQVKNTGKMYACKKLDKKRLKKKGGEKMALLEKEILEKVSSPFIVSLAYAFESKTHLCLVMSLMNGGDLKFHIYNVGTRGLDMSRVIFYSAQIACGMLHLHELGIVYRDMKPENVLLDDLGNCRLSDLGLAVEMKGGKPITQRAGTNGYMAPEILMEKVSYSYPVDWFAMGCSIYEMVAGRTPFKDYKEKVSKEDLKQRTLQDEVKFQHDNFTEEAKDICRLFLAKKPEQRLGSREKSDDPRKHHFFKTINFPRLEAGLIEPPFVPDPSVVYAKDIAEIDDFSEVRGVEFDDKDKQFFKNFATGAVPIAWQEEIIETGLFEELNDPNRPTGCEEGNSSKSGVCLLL

[4] = target: Mitogen-activated protein kinase kinase kinase kinase 1 (Homo sapiens) (UniProt Q92918); test: Inhibition of HPK1 at 1 uM
[5] = target: Bone morphogenetic protein receptor type-1B (Homo sapiens) (UniProt O00238); test: Inhibition of BMPR1B at 1 uM
[6] = target: T2, Serine/threonine-protein kinase ICK (Homo sapiens) (UniProt Q9UPZ9); test: Inhibition of ICK at 1 uM
T2 sequence (whole entry): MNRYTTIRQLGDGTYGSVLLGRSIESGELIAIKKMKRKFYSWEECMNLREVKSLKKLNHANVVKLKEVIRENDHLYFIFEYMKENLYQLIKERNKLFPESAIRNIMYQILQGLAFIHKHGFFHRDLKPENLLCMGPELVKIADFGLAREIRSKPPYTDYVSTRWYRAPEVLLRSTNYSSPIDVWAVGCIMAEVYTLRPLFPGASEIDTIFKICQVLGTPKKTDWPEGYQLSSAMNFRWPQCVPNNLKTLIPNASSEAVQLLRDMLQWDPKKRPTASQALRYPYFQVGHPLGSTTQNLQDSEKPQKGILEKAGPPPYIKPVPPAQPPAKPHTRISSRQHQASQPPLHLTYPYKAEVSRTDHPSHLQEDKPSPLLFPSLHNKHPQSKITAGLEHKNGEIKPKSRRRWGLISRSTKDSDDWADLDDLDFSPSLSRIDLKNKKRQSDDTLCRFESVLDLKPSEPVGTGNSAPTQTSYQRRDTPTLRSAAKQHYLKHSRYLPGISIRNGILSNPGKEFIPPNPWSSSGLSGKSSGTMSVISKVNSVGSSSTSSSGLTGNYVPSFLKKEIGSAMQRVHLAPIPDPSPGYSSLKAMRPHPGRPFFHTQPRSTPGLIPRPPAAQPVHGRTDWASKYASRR

[7] = target: Cyclin-dependent kinase 8 (Homo sapiens) (UniProt P49336); test: Inhibition of CDK8 at 1 uM
[8] = target: T3, Interleukin-1 receptor-associated kinase 3 (Homo sapiens) (UniProt Q9Y616); test: Inhibition of IRAK3 at 1 uM
T3 sequence (whole entry): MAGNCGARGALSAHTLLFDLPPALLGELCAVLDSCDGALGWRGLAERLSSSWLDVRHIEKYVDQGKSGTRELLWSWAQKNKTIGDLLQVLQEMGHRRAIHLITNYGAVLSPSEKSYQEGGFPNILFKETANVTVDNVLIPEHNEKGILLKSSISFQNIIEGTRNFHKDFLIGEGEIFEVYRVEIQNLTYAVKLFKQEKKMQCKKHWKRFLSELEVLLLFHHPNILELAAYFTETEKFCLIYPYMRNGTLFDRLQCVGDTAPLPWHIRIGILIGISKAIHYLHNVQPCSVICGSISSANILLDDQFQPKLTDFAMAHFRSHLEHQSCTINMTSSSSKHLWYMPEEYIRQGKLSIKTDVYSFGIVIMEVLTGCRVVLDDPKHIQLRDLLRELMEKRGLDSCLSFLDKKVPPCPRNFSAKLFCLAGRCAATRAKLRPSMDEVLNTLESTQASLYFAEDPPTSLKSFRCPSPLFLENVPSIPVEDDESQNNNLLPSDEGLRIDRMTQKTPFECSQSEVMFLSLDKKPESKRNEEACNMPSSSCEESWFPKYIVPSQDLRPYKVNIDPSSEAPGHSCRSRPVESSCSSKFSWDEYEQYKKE
Outline: (§2)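 Single-concentration screen on the Ambit KINOMEscan platform, run against a panel of 250–400 kinases. Per-kinase inhibition was also summarized as S(90), the fraction of kinases inhibited by more than 90%.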

[9] = test system: Mast/stem cell growth factor receptor Kit (Homo sapiens), P10721 [V559D,V654A]; test: Inhibition of KIT V559D,V654A mutant at 1 uM; outline: as §2
[10] = target: Tyrosine-protein kinase CSK (Homo sapiens) (UniProt P41240); test: Inhibition of CSK at 1 uM
Outline: (§3)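 Single-concentration screen using Ambit Bioscience KINOMEscan technology across a panel of 250–400 kinases. Per-kinase inhibition from this screen was summarized as S(90), the fraction of kinases inhibited by more than 90%.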

[11] = test system: Tyrosine-protein kinase ABL1 (Homo sapiens), P00519 [H396P]; test: Inhibition of ABL1 H396P mutant at 1 uM
Outline: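 Ambit KINOMEscan screen at a single concentration across a 250–400 kinase panel, recorded as percent inhibition. Selectivity was expressed as S(90), the fraction of kinases inhibited >90%.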

[12] = target: Ephrin type-A receptor 4 (Homo sapiens) (UniProt P54764); test: Inhibition of EPHA4 at 1 uM; outline: as §3
[13] = target: Serine/threonine-protein kinase 24 (Homo sapiens) (UniProt Q9Y6E0); test: Inhibition of MST3 at 1 uM
[14] = target: Serine/threonine-protein kinase PLK1 (Homo sapiens) (UniProt P53350); test: Inhibition of PLK1 at 1 uM
[15] = target: STE20/SPS1-related proline-alanine-rich protein kinase (Homo sapiens) (UniProt Q9UEW8); test: Inhibition of STK39 at 1 uM
[16] = target: Tyrosine-protein kinase Fer (Homo sapiens) (UniProt P16591); test: Inhibition of FER at 1 uM; outline: as §3
[17] = target: Serine/threonine-protein kinase MRCK alpha (Homo sapiens) (UniProt Q5VT25); test: Inhibition of MRCKA at 1 uM; outline: as §1

Measured: inhibition

Sequence of Serine/threonine-protein kinase MRCK alpha (Homo sapiens) (Q5VT25 whole entry): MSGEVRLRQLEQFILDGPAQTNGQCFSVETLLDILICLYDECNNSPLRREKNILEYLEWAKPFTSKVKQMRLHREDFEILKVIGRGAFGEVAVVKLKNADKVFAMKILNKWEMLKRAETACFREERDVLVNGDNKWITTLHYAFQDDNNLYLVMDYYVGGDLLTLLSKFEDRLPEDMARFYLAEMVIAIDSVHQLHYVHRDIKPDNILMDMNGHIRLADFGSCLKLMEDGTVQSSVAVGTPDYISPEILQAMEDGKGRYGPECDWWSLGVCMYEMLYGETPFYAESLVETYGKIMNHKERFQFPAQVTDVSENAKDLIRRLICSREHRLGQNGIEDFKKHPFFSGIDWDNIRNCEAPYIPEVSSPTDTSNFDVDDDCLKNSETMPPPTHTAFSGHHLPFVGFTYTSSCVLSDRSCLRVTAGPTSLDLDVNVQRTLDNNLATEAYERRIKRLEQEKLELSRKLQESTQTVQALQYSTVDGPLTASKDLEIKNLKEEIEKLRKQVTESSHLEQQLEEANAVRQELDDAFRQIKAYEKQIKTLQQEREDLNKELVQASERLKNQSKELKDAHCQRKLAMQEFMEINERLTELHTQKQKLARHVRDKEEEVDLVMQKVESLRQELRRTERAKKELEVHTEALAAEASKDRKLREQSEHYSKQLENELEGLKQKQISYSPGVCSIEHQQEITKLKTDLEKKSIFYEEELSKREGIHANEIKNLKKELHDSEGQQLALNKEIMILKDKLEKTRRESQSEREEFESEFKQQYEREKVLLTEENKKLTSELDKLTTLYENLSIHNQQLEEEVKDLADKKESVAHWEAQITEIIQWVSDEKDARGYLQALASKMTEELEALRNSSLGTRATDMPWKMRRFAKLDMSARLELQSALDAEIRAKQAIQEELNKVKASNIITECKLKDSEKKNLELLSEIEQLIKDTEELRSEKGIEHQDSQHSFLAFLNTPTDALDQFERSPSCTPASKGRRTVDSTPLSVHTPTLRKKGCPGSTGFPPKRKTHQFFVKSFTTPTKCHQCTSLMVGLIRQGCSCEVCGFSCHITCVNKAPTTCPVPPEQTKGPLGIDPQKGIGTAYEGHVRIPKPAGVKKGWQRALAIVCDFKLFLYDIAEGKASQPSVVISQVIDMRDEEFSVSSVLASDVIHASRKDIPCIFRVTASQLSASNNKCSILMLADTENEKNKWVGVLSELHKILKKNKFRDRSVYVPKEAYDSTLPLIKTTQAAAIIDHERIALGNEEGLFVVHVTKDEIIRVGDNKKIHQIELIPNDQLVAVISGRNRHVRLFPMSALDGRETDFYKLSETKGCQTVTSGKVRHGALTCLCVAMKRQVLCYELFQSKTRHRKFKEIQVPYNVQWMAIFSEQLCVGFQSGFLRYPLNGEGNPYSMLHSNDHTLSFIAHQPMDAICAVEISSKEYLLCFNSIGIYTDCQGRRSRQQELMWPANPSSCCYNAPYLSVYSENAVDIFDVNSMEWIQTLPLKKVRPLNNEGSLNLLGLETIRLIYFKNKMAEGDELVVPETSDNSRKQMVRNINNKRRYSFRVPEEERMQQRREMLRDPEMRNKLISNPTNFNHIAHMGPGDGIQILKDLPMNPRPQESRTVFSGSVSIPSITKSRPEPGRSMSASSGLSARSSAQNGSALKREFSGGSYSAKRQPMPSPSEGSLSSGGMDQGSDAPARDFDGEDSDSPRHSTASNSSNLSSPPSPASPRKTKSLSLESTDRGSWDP
Sequence of Cyclin-dependent kinase 8 (Homo sapiens) (P49336 whole entry): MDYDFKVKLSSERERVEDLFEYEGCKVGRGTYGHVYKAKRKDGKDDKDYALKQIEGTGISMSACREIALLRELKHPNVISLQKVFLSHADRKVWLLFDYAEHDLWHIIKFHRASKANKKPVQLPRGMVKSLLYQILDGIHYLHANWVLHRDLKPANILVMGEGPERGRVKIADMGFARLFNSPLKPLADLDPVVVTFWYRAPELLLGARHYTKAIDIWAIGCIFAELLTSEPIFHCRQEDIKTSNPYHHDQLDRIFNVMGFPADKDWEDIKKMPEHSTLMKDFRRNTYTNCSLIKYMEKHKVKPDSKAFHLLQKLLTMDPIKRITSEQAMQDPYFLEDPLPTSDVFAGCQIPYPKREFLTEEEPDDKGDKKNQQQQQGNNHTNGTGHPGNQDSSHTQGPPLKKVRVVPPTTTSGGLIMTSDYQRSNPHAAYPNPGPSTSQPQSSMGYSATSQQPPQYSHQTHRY
Sequence of Tyrosine-protein kinase receptor Tie-1 (Homo sapiens) (P35590 whole entry): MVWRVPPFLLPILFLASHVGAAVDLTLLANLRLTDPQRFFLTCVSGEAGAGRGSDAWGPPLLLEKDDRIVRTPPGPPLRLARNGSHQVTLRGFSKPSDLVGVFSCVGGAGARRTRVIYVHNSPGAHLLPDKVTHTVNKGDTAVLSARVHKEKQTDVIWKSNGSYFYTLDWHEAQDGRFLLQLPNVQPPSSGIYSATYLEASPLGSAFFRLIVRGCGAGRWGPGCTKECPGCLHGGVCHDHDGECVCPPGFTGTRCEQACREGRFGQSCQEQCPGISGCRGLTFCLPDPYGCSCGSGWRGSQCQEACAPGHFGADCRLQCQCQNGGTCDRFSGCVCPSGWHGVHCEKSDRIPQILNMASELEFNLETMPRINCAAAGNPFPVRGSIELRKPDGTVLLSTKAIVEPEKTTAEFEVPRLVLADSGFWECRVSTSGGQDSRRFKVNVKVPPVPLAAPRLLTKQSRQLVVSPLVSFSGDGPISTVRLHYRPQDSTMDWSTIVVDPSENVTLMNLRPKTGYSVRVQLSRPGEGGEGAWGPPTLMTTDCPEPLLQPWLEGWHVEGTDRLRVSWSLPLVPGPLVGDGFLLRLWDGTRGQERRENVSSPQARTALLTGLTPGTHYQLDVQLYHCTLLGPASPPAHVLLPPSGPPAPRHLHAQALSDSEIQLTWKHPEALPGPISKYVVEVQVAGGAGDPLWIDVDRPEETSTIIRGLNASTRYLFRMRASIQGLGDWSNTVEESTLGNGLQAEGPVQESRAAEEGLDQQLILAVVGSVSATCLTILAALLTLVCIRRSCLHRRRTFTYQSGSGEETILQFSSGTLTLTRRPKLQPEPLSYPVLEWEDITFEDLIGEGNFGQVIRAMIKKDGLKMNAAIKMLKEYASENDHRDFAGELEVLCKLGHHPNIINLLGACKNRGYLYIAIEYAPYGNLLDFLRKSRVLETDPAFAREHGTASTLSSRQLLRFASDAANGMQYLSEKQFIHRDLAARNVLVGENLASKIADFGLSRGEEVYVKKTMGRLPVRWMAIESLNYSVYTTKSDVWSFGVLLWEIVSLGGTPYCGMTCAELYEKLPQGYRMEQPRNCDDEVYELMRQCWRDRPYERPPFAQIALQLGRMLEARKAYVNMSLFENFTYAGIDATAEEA
Sequence of Bone morphogenetic protein receptor type-1B (Homo sapiens) (O00238 whole entry): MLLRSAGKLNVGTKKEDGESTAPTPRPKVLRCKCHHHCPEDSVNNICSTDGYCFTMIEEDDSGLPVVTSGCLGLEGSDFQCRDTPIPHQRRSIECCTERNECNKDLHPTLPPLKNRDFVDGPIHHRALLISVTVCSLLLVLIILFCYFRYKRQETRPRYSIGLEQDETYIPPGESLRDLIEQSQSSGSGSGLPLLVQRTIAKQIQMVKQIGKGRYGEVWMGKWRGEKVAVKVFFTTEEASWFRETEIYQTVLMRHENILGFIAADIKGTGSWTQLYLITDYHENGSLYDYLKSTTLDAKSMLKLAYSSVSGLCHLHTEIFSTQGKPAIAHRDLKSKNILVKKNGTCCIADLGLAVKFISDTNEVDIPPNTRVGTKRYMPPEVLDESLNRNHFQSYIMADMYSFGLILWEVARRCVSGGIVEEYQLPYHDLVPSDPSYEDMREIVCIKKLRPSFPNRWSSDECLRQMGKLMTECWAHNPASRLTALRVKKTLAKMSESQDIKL
Sequence of Ephrin type-A receptor 4 (Homo sapiens) (P54764 whole entry): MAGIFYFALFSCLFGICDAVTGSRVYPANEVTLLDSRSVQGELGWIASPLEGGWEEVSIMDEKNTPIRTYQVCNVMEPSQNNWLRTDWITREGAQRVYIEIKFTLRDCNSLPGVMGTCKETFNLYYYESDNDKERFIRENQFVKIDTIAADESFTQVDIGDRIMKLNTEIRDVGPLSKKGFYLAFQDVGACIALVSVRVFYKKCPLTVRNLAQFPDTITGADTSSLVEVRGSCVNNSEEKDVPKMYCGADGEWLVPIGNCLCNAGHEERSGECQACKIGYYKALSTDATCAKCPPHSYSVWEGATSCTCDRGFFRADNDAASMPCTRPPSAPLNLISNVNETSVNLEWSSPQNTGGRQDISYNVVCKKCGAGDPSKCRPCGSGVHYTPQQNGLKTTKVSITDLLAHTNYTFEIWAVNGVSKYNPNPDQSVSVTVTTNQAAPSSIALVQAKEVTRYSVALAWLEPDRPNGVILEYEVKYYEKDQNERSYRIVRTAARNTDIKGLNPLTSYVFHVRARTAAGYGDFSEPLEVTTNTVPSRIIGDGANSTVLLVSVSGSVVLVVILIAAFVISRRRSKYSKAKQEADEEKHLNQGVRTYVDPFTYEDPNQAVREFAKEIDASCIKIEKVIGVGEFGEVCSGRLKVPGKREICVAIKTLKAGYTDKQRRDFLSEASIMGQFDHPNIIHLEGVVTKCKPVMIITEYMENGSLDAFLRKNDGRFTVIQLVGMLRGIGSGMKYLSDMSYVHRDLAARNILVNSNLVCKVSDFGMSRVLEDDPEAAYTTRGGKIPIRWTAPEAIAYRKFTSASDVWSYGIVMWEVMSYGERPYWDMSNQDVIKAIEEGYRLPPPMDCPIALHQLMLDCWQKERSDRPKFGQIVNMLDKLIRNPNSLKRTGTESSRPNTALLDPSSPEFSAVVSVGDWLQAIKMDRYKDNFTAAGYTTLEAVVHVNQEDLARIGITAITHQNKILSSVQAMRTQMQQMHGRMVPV

CN1CCN(c2ccc(-c3cnc4c(c3)N(Cc3cc(Cl)ccc3C(F)(F)F)CCN4)cn2)CC1
< 50%: all assays above

Reference: ChEMBL document CHEMBL1165965, “Synthesis and structure-activity relationships of 1,2,3,4-tetrahydropyrido[2,3-b]pyrazines as potent and selective inhibitors of the anaplastic lymphoma kinase” (Bioorg Med Chem, 2010)
